Consider 62 compounds from PubChem BioAssay AID504383 (The Scripps Research Institute Molecular Screening Center, 2011).

Hit rate of the full screen: of about 2,500 compounds, about 1,200 (48%) were called active.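 Rule for the calls: active = mean activation above the low control average plus 3 SD, as set in the primary screen (cut at about 12% in these data); inactive = the rest.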 So high a share suggests a set chosen from earlier hits. Some of the results follow.

For the assay, the target named is Troponin I, cardiac muscle (Homo sapiens) + Troponin T, cardiac muscle (Homo sapiens) + Troponin C, slow skeletal and cardiac muscles (Homo sapiens) (UniProt P19429+P45379+P63316). The assay is described as follows: calcium sensitizers of cardiac thin filaments – biochemical, IANBD-TnC fluorescence, triplicate, confirmation (AID 504383).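 Note: 0% = DMSO at 0.472 mM calcium and 100% = DMSO at 2.9 mM calcium.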 Particulars: IANBD-labeled cardiac RTF, Ca2+ sensitivity fluorescence; at 7.2 µM; stronger effect = higher value; scaled from EC20 to saturating calcium; tested at EC20 calcium, 0.472 mM. An outline of the steps: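 Assay system: labelled regulated thin filaments / Timing: 15 min at 25 °C / Detection: fluorescence intensity of labelled filaments / Measure: fluorescence gain scaled between EC20 and EC100 calcium controls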
`CC1CN(c2ccc(NS(=O)(=O)c3ccccc3)cc2C(=O)O)CC(C)O1` (configuration not stated): the activation was 98.7% (active).

Turning to `COc1ccc(NC(=O)CCN2CCCC2)c(OC)c1`, the activation is 80.7% (active).

`Cn1nnnc1SCCOc1ccc(C#N)cc1`: the activation was -1.4% (inactive).

Regarding `C[C@H](CO)N1C[C@H](C)[C@@H](CN(C)Cc2ccc(Oc3ccccc3)cc2)Oc2c(NC(=O)C3CC3)cccc2C1=O`, the activation is 47.7% (active).

Regarding `COc1ccc(C2NN=C(c3c[nH]c4ccccc34)C2O)cc1` (configuration not stated), the activation is 36.2% (active).

`CCCCNC(=O)COC(=O)c1c2c(nc3ccccc13)/C(=C\c1cccs1)CC2`: the activation was 6.15% (inactive).

As to `O=C1c2c(O)cc(O)cc2O[C@@]12c1c(cc(O)c3c1O[C@H](c1ccc(O)cc1)[C@@H](O)C3)O[C@@H]2c1ccc(O)cc1`, the activation was 5.77% (inactive).

As for `COc1ccc(CNC(=O)C(C#N)c2nc3ccccc3nc2N2CCCC2)cc1` (configuration not stated), the activation was 2.74% (inactive).

On to `Cc1ccc(S(=O)(=O)NCCCCCC(=O)Nc2ccccc2C)cc1`, for which the activation is 34.1% (active).

Turning to `CN1/C(=C\C=C2/SC(=S)N(CC(=O)O)C2=O)C(C)(C)c2ccccc21`, the activation was 7.05% (inactive).

For the compound `O=C(Nc1cccc2c1N(C(=O)c1ccco1)CCC2)c1ccco1`, the activation is 25.9% (active).

Regarding `O=C(O)c1ccccc1-c1ccc(/C=C2\SC(=O)N(c3ccccc3)C2=O)o1`, the activation was 9.01% (inactive).

Consider `CSc1ccc(Cl)c(C(=O)NNC(=O)c2csc(N3CCOCC3)n2)c1`, for which the activation was 9.67% (inactive).

Consider `O=C(Cc1cccs1)N1CCN(S(=O)(=O)c2cc(Cl)ccc2Cl)CC1`, for which the activation is 13.5% (active).

For the compound `COc1ccc(NC(C)=O)cc1NC(=O)C1CCCN1C(=O)c1cccs1` (configuration not stated), the activation was 6.06% (inactive).

In the case of `CCc1ccc(/C=N/n2c(C)cc(C)c(C#N)c2=O)cc1`, the activation was 7.16% (inactive).

In the case of `CC1(C)CC(N2CCCC2)=CC(=[N+]2CCCCC2)C1`, the activation is 16% (active).

On to `Cc1cccc(C)c1OCC(C)N` (configuration not stated), for which the activation is 15.2% (active).

Take `O=C(c1ccc(=O)[nH]c1)N(Cc1ccco1)C1(C(=O)NC2CCCCC2)CCCCC1`: the activation was 8.99% (inactive).

On to `Cc1ccc(CN2CCN(Cc3ccc(-n4cccn4)cc3C)CC2CCO)cc1` (configuration not stated), for which the activation is 108% (active).

For the compound `COc1ccc(CNC(=O)c2sc(=S)n(-c3ccccc3)c2N)cc1`, the activation was 64.8% (active).

`O=C(O)CN1C(=O)/C(=C\c2cn(CC(=O)N3CCOCC3)c3ccccc23)SC1=S`: the activation was 16.6% (active).

`CC(C)CC[C@@H](O)[C@](C)(O)C1CC[C@@]2(O)C3=CC(=O)[C@@H]4C[C@@H](O)[C@@H](O)C[C@]4(C)C3CC[C@]12C` (some centres not stated): the activation was 279% (active).

As for `Cc1cc(C)cc(C(=O)NC(CC(N)=O)c2ccc(N3CCCCCC3)c([N+](=O)[O-])c2)c1` (configuration not stated), the activation was 3.03% (inactive).

As for `CCc1ccc(/C=C2/C(=O)N(C)C(=S)N2CC(=O)OC)s1`, the activation was 11.7% (active).

In the case of `O=C1CCNc2ccc(-c3ccccc3)cc21`, the activation is 7.84% (inactive).

`O=c1c(-c2ccc(O)cc2O)coc2cc(O)cc(O)c12`: the activation was 8.85% (inactive).

On to `CC1CC(C)CN(S(=O)(=O)N2CCCC(C(=O)NC3CCCCC3)C2)C1` (configuration not stated), for which the activation was 219% (active).

Regarding `CSc1nc2ccccc2n1CC(=O)Nc1c(C)cccc1C`, the activation was 12.7% (active).

Consider `CC(C)(Cc1cccc(CC(C)(C)C(=O)O)c1)C(=O)O`, for which the activation was 12% (active).

Consider `CCOC(=O)Cc1csc(CC(N)=O)n1`, for which the activation was 4.59% (inactive).

As to `O=C(CSc1nc2ncc(Br)cc2[nH]1)c1cccc([N+](=O)[O-])c1`, the activation is 64% (active).

Regarding `COc1cc2cc(CN(Cc3cccnc3)C(=O)NCc3ccccc3)c(=O)[nH]c2cc1OC`, the activation was 324% (active).

`O=c1oc2ccccc2cc1-c1nc(-c2cccs2)cs1`: the activation was 7.53% (inactive).

`CN1/C(=C\C=C2\N=C(c3ccc(F)cc3)OC2=O)C(C)(C)c2ccccc21`: the activation was 13.9% (active).

For `Cc1ccc(NC(=O)c2cc(C(=O)c3cc(Cl)ccc3O)cn(-c3ccc(C)cc3)c2=O)cc1`, the activation is 15.1% (active).

Take `CN(C)c1ccc(/C=C2\NC(=S)N(Cc3ccccc3)C2=O)cc1`: the activation was 217% (active).

For `FC(F)(F)c1ccc(-c2nc(=S)[nH][nH]2)cc1`, the activation was 8.3% (inactive).

Turning to `CCn1c(O)c(/C=N/NC(=O)c2ccncc2)c(=O)n(CC)c1=S`, the activation was 10.1% (inactive).

Consider `Cc1ccc(-n2c(C)cc(C(=O)COC(=O)c3ccc[nH]c3=O)c2C)cc1`, for which the activation is 6.02% (inactive).

As for `NC(=O)CC(NC(=O)Cc1ccc(Cl)cc1)c1ccc(N2CCN(c3ccccn3)CC2)c([N+](=O)[O-])c1` (configuration not stated), the activation is 137% (active).

`CN(C)CCOc1ccccc1C(C)(C)C`: the activation is 4.26% (inactive).

In the case of `O/C(=C\c1nc2ccccc2[nH]1)c1cccs1`, the activation is 2.34% (inactive).

As for `Cc1c(C2Nc3ccccc3NC3=C2C(=O)CC(C)(C)C3)cnn1C` (configuration not stated), the activation was 4.72% (inactive).

Regarding `O=C(C1=C[C@@H](c2ccc(Br)cc2)C[C@@H](OCc2ccc(CO)cc2)O1)N1CCN(Cc2ccc3c(c2)OCO3)CC1`, the activation was 4.22% (inactive).

Consider `C=C[C@@](C)(O)CC[C@@H]1[C@@]2(C)CCCC(C)(C)[C@@H]2CC[C@@]1(C)O`, for which the activation is 6.12% (inactive).

Turning to `COc1ccc(OC)c(/C=N/N=C(\N)c2nonc2N)c1`, the activation was 18.5% (active).

As to `COc1cc(/C=C2/SC(=S)N(Cc3ccccc3)C2=O)cc(Cl)c1O`, the activation was 5470% (active).

With `CCN1CCN(Cc2c(O)ccc3c2O/C(=C\c2ccccc2)C3=O)CC1`, the activation was 17.9% (active).

On to `O=C(c1c[nH]c(C(=O)C(Cl)(Cl)Cl)c1)c1c(F)cccc1F`, for which the activation was 3920% (active).

As to `COC(=O)c1sccc1Oc1ccc(Cl)cc1N1C(=O)CCC1=O`, the activation was 8.17% (inactive).

Regarding `O=C(N/N=C/c1cc([N+](=O)[O-])ccc1N1CCNCC1)c1ccc([N+](=O)[O-])cc1`, the activation was 19% (active).

As for `COc1ccc(N=C2NC(=O)S/C2=C\c2ccc(N(C)C)cc2)cc1`, the activation was 54.9% (active).

Regarding `CCOC(=O)NC1(C(F)(F)F)C(=O)NC(C)=C1C(=O)OC` (configuration not stated), the activation is 19.8% (active).

Turning to `COC(=O)C/C(O)=C(/N=Nc1cccc(C(F)(F)F)c1)C(=O)OC`, the activation is 9.06% (inactive).

Turning to `COc1ccc(NC(=O)CSc2nncc3ccccc23)cc1`, the activation was 1.45% (inactive).

Take `Cc1ccc2c(c1)c(/C=C/c1cc[n+](C)cc1)c(C)n2C`: the activation was 11% (inactive).

As for `CCOC(=O)/C(C#N)=N\Nc1cc(Cl)ccc1OC`, the activation is 6.36% (inactive).

For the compound `O=C(NC1CCCCC1)c1ccccc1NC(=S)NC(=O)C1CCC1`, the activation is 24.5% (active).

In the case of `O=C(c1ccc(Cl)cc1)n1cnc2ccccc21`, the activation was 7.26% (inactive).

Turning to `CCNC(=O)COc1ccc(-c2ccccc2)cc1`, the activation is 4.33% (inactive).

`CC1(C)C([N+](=O)[O-])C(c2ccc(F)cc2)NC(c2ccc(F)cc2)C1[N+](=O)[O-]` (configuration not stated): the activation was 1.97% (inactive).
